Assay outcomes deposited in PubChem by Johns Hopkins Ion Channel Center.
The list is not random: actives were taken first. Their share in the collection is about 3.7%.
KCNK9 inh – blocks the human KCNK9 two-pore domain potassium channel | Q9NPC2 | HEK293 KCNK9, FluxOR thallium flux fluorescence; stronger effect = lower value | B-score at 10 µM | actives 1.2% (n = 310,000) | AID 488922;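 active means ratio B-score over 3 SD below the library mean, with starting fluorescence within 5 SD of its mean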;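 further: negative B-score means less thallium flux so channel inhibition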
KCNK3 inh – human KCNK3 channel inhibition, primary screen; CHO-KCNK3 thallium flux, FluxOR fluorescence; stronger effect = lower value; B-score at 10 µM; actives 0.84% (n = 340,000); AID 602410;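 active means B-score under library mean minus 4 SD, starting fluorescence ratio at most library mean plus 5 SD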;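 further: more negative B-score means stronger inhibition of thallium flux through KCNK3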
Target sequence (O14649 whole entry, looked up): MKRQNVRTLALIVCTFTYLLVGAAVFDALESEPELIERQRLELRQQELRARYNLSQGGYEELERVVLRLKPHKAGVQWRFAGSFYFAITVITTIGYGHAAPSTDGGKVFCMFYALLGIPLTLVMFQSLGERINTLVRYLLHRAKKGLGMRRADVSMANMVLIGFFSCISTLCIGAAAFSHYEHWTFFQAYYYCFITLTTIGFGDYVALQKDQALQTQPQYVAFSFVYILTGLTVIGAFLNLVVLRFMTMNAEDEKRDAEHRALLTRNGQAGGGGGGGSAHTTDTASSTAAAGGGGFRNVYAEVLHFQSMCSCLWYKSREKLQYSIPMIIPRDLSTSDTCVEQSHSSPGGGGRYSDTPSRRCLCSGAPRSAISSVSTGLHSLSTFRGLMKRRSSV
Kir21 inh – blocks the mouse Kir2.1 inward-rectifier potassium channel. HEK293-Kir2.1, FluxOR thallium flux fluorescence; stronger effect = lower value. B-score at 10 µM. actives 0.85% (n = 310,000);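 active means fluorescence ratio B-score at or below minus 3 SD of library scores, with starting-brightness B-score within 2 SD, cut at about -4.2 in these data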;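 further: channel flux triggered by added potassium and thallium sulfate stimulus; B-score of peak minus minimum fluorescence over baseline after thallium stimulus; more negative B-score means stronger Kir2.1 block with less thallium influx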
Target sequence (P35561 whole entry, looked up): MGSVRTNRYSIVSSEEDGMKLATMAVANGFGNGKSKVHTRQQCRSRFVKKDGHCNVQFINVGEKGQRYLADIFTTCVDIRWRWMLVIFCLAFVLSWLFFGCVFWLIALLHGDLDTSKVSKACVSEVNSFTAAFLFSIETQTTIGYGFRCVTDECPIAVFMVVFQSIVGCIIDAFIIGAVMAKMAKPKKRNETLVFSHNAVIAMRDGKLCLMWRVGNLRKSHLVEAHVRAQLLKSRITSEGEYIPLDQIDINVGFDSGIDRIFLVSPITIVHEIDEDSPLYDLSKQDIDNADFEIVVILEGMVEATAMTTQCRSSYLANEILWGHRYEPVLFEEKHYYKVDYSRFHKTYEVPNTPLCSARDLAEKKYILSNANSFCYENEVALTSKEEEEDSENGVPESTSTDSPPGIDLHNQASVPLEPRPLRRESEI
hERG protect – compounds protecting human hERG from proarrhythmic drug block; CHO-hERG, FluxOR thallium flux, dofetilide IC70 present; AID 1511; activation (rescue from dofetilide block), less the hit threshold, % at 10 µM; actives 0.51% (n = 310,000);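 active means activation above the mean of controls blocked by dofetilide plus 5 SD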;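 further: thallium influx through hERG after potassium depolarization seen as dye fluorescence rise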
KCNQ1 block – blocks the human KCNQ1 potassium channel; AID 2642; P51787; B-score at 10 µM; actives 1.3% (n = 310,000); CHO-K1 KCNQ1, FluxOR thallium flux fluorescence; stronger effect = higher value;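 active means compounds whose thallium flux B-score, printed positive for inhibition, exceeds three library SD while starting fluorescence stays within three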;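 further: channel opened by potassium depolarization with thallium stimulus after 20 min compound exposure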
KCNQ1 act – human KCNQ1 channel potentiation or activation; P51787; CHO-K1 KCNQ1, thallium flux FluxOR fluorescence; stronger effect = higher value; B-score at 10 µM; actives 0.35% (n = 310,000); AID 2648;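 active means fluorescence ratio B-score, a plate-corrected score, at least three library SD, with initial intensity B-score within 5 SD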
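System: Stable KCNQ1 CHO-K1 line | Incubation: 90 min dye loading and 20 min compound exposure, both at room temperature | Measure: Ratio B score | Medium: Assay buffer for compound exposure, DMSO matched across wells | Compound dosing: Single-concentration screen | Probe or stimulus: K+/Tl+ depolarizing stimulus | Measured by: Kinetic FluxOR fluorescence, 10 s baseline plus 110 s post-stimulus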
KCNQ1 block val – reconfirmed blocker of the human KCNQ1 potassium channel; KCNQ1 cell line, FluxOR thallium flux fluorescence; shares compounds with KCNQ1 block; inhibition, % at 10 µM; actives 93% (n = 1,600);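 active means primary screen active, with duplicate mean exceeding buffer control mean plus 3 SD of buffer wells, cut at about 28% in these data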
CHO KCNQ1 ctr – KCNQ1 inhibitor counter-screen hit in parental CHO cells | shares compounds with KCNQ1 block | parental CHO-K1, FluxOR thallium flux fluorescence ratio; stronger effect = lower value; zero means no signal rise above baseline | fluorescence ratio (Tl flux) at 10 µM | actives 21% (n = 1,600) | AID 588366;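 active means mean of duplicate thallium-flux fluorescence ratios in parental host cells more than 5 SD below the buffer control mean, cut at about 0.38 in these data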;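 further: ratio is peak minus minimum fluorescence divided by baseline fluorescence; actives read low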
KCNQ1 APC inh – blocks human KCNQ1 current in automated patch clamp; shares compounds with KCNQ1 block; KCNQ1-CHO cells; calls only at 10 µM; actives 20% (n = 490);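 active means KCNQ1 current drop exceeding 3 SD of negative control wells, seen in both duplicate runs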;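 further: steady state current during a 2 s step from -80 to +40 mV; negative values mean current inhibition and positive values mean potentiation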
KCNQ2 inh – selectivity of KCNQ1 inhibitors: inhibition of rat KCNQ2 channel; AID 651746; inhibition, % at 10 µM; shares compounds with KCNQ1 block; actives 71% (n = 1,600); KCNQ2 cells, FluxOR thallium flux fluorescence;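 active means mean percent inhibition of the KCNQ2 thallium signal more than 5 SD above the buffer-only control wells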;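 further: KCNQ2 expressed in CHO cells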
KCNQ1-KCNE1 inh – selectivity of KCNQ1 inhibitors: inhibition of human KCNQ1/KCNE1 channel; inhibition, % at 10 µM; shares compounds with KCNQ1 block; KCNQ1/KCNE1 cells, FluxOR thallium flux fluorescence; actives 77% (n = 1,600);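 active means mean percent inhibition of duplicate wells above the buffer-only control mean plus 3 SD of those controls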
Each line names hits and unclear results; the compound was inactive in the other large screens (follow-up assays come after a bar, where shown).

CCCN1CCC(=O)N([C@H](CO)CC(C)C)CC1	none
CCN1C(=O)C(CC(=O)Nc2ccc(Br)cc2)N(CCCc2ccccc2)C1=S (centres undefined)	KCNQ1 block 8 | KCNQ1 block val 140 | CHO KCNQ1 ctr 0.33 | KCNQ2 inh 115% | KCNQ1-KCNE1 inh 196%
COc1cccc(COC(=O)c2c(C)nn(-c3ccccc3)c2Cl)c1OC	KCNQ1 block 7 | KCNQ1 block val 114 | CHO KCNQ1 ctr inactive | KCNQ1 APC inh inactive | KCNQ2 inh 116% | KCNQ1-KCNE1 inh 99%
Cc1cccnc1Oc1ncccc1N	none
Cc1cc2nc(-c3cc(N4CCOCC4)ccc3[N+](=O)[O-])ccn2n1	none
COc1ccc(/C=N/NC(=O)c2cccc(NC(=O)c3ccccc3Cl)c2)cc1	none
c1ccc(CCNc2ncnc3ccccc23)cc1	KCNQ1 block 8 | KCNQ1 block val 139.0 | CHO KCNQ1 ctr inactive | KCNQ1 APC inh inactive | KCNQ2 inh 84.3% | KCNQ1-KCNE1 inh 110.0%
Cc1ccccc1NC(=O)COC(=O)c1cc(S(=O)(=O)N2CCOCC2)ccc1C	none (no result: KCNK9 inh, Kir21 inh, hERG protect, KCNQ1 block, KCNQ1 act)
Nc1ccc(-c2c3ccc(=O)cc-3oc3cc(O)ccc23)cc1C(=O)O	KCNQ1 block 24 | KCNQ1 block val active | CHO KCNQ1 ctr 0.0075 | KCNQ2 inh inactive | KCNQ1-KCNE1 inh inactive
NC(=O)C1CCN(C(=O)COc2ccc(Nc3ccccc3)cc2)CC1	none
S=C(NCCSCc1ccccc1Cl)Nc1ccccc1	KCNQ1 block 10 | KCNQ1 block val 106.5 | CHO KCNQ1 ctr inactive | KCNQ1 APC inh inactive | KCNQ2 inh 87.3% | KCNQ1-KCNE1 inh 58.0%
COc1ccc(-c2csc(NC(=O)C3CC(=O)N(Cc4ccccc4)C3)n2)cc1OC (centres undefined)	KCNQ1 block 6 | KCNQ1 block val 123 | CHO KCNQ1 ctr inactive | KCNQ1 APC inh inactive | KCNQ2 inh 93% | KCNQ1-KCNE1 inh 163%
O=C(COC(=O)c1ccccc1)NCc1ccco1	none
O=[N+]([O-])c1ccc(/C=N/Nc2nc(N3CCCC3)nc(N3CCCC3)n2)o1	none
O=C(CSc1cccs1)Nc1ccc(Cl)cc1	none
COc1ccc(NC(=O)c2ccc(CN3CCN(c4ccccc4)CC3)cc2)cc1	KCNQ1 block 6 | KCNQ1 block val inactive | CHO KCNQ1 ctr inactive | KCNQ2 inh inactive | KCNQ1-KCNE1 inh inactive
COc1ccc(C(C(=O)NCc2ccccc2)N(Cc2cccnc2)C(=O)c2snc(C(N)=O)c2N)cc1OC (centres undefined)	none
O=C(c1ccc2c(c1)OCO2)C1CCCN(Cc2cn[nH]c2-c2cccc(F)c2)C1 (centres undefined)	none
CC(C)c1ccc(-c2cc(C(=O)N3CCOCC3)c3cc(Br)ccc3n2)cc1	KCNQ1 block 6 | KCNQ1 block val 40 | CHO KCNQ1 ctr inactive | KCNQ2 inh 131% | KCNQ1-KCNE1 inh inactive
COc1ccc(S(=O)(=O)N2CCCCCC2)cc1	none
Cc1ccc(-n2cccn2)c(CN2CCCC(C(=O)c3sccc3C)C2)c1 (centres undefined)	Kir21 inh -4.5, KCNQ1 block 9 | KCNQ1 block val 72 | CHO KCNQ1 ctr inactive | KCNQ2 inh 99% | KCNQ1-KCNE1 inh 54%
Cc1ccc(S(=O)(=O)N(CCC(=O)NCC(c2ccccc2)N(C)C)c2ccccc2)cc1 (centres undefined)	none (no result: KCNK9 inh, Kir21 inh, hERG protect, KCNQ1 block, KCNQ1 act)
O=C1CCCC(=O)C1=C1SCCCS1	none
CCOC(=O)N1CCN(Cc2nc3cc(NC(=O)c4ccco4)ccc3n2C)CC1	none
CCN1/C(=C/c2ccc3cc(C)cc(C)c3[n+]2CC)Sc2cc(C)ccc21	none (no result: KCNK9 inh, Kir21 inh, hERG protect, KCNQ1 block, KCNQ1 act)
CCCn1c(=O)n(C)c(=O)c2c(SCC(=O)NC34CC5CC(CC(C5)C3)C4)nc(CC(C)C)nc21	KCNQ1 block 8 | KCNQ1 block val 136 | CHO KCNQ1 ctr 0.32 | KCNQ2 inh 88% | KCNQ1-KCNE1 inh 148%
CC1Sc2ccc(S(=O)(=O)N3CCC(C(=O)Nc4ccc(Cl)cc4)CC3)cc2NC1=O (centres undefined)	KCNQ1 block 11 | KCNQ1 block val 144.5 | CHO KCNQ1 ctr 0.378 | KCNQ2 inh 104.0% | KCNQ1-KCNE1 inh 167.5%
O=C1c2ccccc2C(=O)N1C(CO)C(O)c1ccc([N+](=O)[O-])cc1 (centres undefined)	none
Cc1ccc(CNC(=O)c2cc(S(=O)(=O)N3CCCCC3)ccc2N2CCOCC2)cc1	none (no result: KCNK9 inh, Kir21 inh, hERG protect, KCNQ1 block, KCNQ1 act)
Cc1ccc(S(=O)(=O)N2CCCc3cc(NC(=O)c4c(F)cccc4F)ccc32)cc1	KCNQ1 block 7 | KCNQ1 block val 66 | CHO KCNQ1 ctr inactive | KCNQ2 inh 85% | KCNQ1-KCNE1 inh 100%
COc1ccccc1Oc1ccc(Oc2ccccc2OC)cc1	KCNQ1 block 7 | KCNQ1 block val 126 | CHO KCNQ1 ctr 0.36 | KCNQ2 inh 125% | KCNQ1-KCNE1 inh 108%
Cc1ccc(CN(C)CC(=O)Nc2ccc3c(c2)CCC3)cc1	KCNQ1 block 6 | KCNQ1 block val 83.0 | CHO KCNQ1 ctr inactive | KCNQ2 inh 86.3% | KCNQ1-KCNE1 inh 89.5%
COc1ccccc1-c1ccc(SCc2cccc(C)c2)nn1	KCNQ1 block 11 | KCNQ1 block val inactive | CHO KCNQ1 ctr inactive | KCNQ2 inh 60% | KCNQ1-KCNE1 inh inactive
O=C(NCCc1ccc(F)cc1)Nc1ccc([N+](=O)[O-])cc1	none
Brc1csc(C=Nc2ccc3c(c2)OCCOCCOCCOCCO3)c1	none
Cc1nc(Sc2ccccc2)c(C#N)cc1-c1ccccc1	KCNQ1 block 6 | KCNQ1 block val 95.0 | CHO KCNQ1 ctr inactive | KCNQ1 APC inh active | KCNQ2 inh 105.3% | KCNQ1-KCNE1 inh 135.5%
CCN(CC)C(=O)CSc1nc2ccccc2c(=O)n1CC	none
Cc1cccc(CSCCNC(=S)Nc2ccccc2)c1	KCNQ1 block 7 | KCNQ1 block val 55.5 | CHO KCNQ1 ctr inactive | KCNQ2 inh 65.0% | KCNQ1-KCNE1 inh 98.5%
